These results are taken from ChEMBL document CHEMBL2203081 (Bioorg Med Chem Lett, 2012).

Active and inactive are the calls of the source. The calls are words filed in the database; no cut-off is given here.

For data set [1], the target named is TRAF2 and NCK-interacting protein kinase (Homo sapiens) (UniProt Q9UKE5). In words: Inhibition of TNIK assessed as residual activity at 10 uM relative to control.
Data set [2] has as its target Serine/threonine-protein kinase pim-1 (Homo sapiens) (UniProt P11309). Description: Inhibition of PIM1 assessed as residual activity at 1 uM.
The target of data set [3] is Calcium/calmodulin-dependent protein kinase type II subunit delta (Homo sapiens) (UniProt Q13557). In words: Inhibition of CAMK2D assessed as residual activity at 10 uM relative to control.
Chain of Calcium/calmodulin-dependent protein kinase type II subunit delta (Homo sapiens) (Q13557 whole entry): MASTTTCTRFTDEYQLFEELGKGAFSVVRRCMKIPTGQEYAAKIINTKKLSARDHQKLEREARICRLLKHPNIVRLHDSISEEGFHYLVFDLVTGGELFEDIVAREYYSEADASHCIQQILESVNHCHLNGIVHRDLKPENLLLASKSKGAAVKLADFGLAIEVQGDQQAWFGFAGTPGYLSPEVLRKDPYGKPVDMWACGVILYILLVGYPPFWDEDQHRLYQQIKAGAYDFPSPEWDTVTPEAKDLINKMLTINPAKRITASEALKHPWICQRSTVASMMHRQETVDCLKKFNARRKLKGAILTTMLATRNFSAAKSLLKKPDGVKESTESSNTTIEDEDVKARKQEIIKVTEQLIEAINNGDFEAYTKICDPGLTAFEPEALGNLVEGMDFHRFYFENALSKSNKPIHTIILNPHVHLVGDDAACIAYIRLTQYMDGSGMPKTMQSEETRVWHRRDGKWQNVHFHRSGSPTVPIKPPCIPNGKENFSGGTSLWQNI
For data set [4], the target named is Insulin receptor-related protein (Homo sapiens) (UniProt P14616). Description: Inhibition of IRR assessed as residual activity at 1 uM. An outline of the steps: (§1)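 Radioactivity-based enzymatic activity assay of the named kinase, run as part of a 131-kinase specificity panel at the National Centre for Protein Kinase Profiling (Dundee). Residual activity was read at the stated single inhibitor concentration.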

Data set [5] deals with Mitogen-activated protein kinase kinase kinase kinase 3 (Homo sapiens) (UniProt Q8IVH8). Description: Inhibition of MAP4K3 assessed as residual activity at 10 uM relative to control.
Data set [6] concerns the target Inhibitor of nuclear factor kappa-B kinase subunit alpha (Homo sapiens) (UniProt O15111). In words: Inhibition of IKK-alpha assessed as residual activity at 10 uM relative to control.
For data set [7], the target named is AP2-associated protein kinase 1 (Homo sapiens) (UniProt Q2M2I8). In words: Inhibition of AAK1 assessed as residual activity at 10 uM relative to control.
In the next data set the test system is Mus musculus. Description: Inhibition of LRRK2 in mouse assessed as inhibition of Ser935 autophosphorylation in brain at 100 mg/kg, ip by immunoblot method. The class given is functional, organism-based. More on the design: dose 100 mg/kg. Background: A western blot detects proteins with antibodies after separation by electrophoresis.
Another data set deals with Plasma. In words: AUClast in Swiss albino mouse plasma at 10 mg/kg, po. The format is ADME, organism-based. More on the design: dose 10 mg/kg, route oral, time 0 - last. The following applies: in vivo. An outline of the steps:
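Male Swiss Albino mice, single dose given intravenously (1 mg/kg) or orally (10 mg/kg). Drug measured in plasma and brain, with AUClast taken for each. The brain/plasma ratio is based on AUClast, and oral bioavailability is derived from the IV and PO plasma data.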

Data set [8] concerns the target Calcium/calmodulin-dependent protein kinase kinase 2 (Homo sapiens) (UniProt Q96RR4). In words: Inhibition of CAMKKb assessed as residual activity at 1 uM.
Data set [9] has as its target Tyrosine-protein kinase SYK (Homo sapiens) (UniProt P43405). In words: Inhibition of SYK assessed as residual activity at 10 uM.
Data set [10] has as its target Serine/threonine-protein kinase pim-1 (Homo sapiens) (UniProt P11309). In words: Inhibition of PIM1 assessed as residual activity at 10 uM.
The target in data set [11] is Mitogen-activated protein kinase 14 (Homo sapiens) (UniProt Q16539). In words: Inhibition of p38a MAPK assessed as residual activity at 10 uM.
Chain of Mitogen-activated protein kinase 14 (Homo sapiens) (Q16539 whole entry): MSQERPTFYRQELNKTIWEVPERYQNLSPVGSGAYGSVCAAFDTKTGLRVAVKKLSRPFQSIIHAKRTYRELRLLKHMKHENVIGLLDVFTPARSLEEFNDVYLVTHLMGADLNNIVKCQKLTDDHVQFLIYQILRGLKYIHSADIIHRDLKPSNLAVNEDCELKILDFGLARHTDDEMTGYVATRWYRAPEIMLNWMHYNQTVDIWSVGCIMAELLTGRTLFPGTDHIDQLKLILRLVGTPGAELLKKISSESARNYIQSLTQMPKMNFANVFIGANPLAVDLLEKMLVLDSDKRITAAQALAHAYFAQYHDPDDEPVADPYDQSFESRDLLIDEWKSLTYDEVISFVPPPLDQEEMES
Data set [12] is described as follows: Inhibition of FLT3 ITD mutant assessed as residual activity at 10 uM relative to control.
The target of data set [13] is Misshapen-like kinase 1 (Homo sapiens) (UniProt Q8N4C8). Description: Inhibition of MINK1 assessed as residual activity at 10 uM.
The target in data set [14] is Homeodomain-interacting protein kinase 1 (Homo sapiens) (UniProt Q86Z02). In words: Inhibition of HIPK1 assessed as residual activity at 10 uM. An outline of the steps: as §1
In data set [15] the target is T1, Ephrin type-B receptor 2 (Homo sapiens) (UniProt P29323).
T1 sequence (whole entry): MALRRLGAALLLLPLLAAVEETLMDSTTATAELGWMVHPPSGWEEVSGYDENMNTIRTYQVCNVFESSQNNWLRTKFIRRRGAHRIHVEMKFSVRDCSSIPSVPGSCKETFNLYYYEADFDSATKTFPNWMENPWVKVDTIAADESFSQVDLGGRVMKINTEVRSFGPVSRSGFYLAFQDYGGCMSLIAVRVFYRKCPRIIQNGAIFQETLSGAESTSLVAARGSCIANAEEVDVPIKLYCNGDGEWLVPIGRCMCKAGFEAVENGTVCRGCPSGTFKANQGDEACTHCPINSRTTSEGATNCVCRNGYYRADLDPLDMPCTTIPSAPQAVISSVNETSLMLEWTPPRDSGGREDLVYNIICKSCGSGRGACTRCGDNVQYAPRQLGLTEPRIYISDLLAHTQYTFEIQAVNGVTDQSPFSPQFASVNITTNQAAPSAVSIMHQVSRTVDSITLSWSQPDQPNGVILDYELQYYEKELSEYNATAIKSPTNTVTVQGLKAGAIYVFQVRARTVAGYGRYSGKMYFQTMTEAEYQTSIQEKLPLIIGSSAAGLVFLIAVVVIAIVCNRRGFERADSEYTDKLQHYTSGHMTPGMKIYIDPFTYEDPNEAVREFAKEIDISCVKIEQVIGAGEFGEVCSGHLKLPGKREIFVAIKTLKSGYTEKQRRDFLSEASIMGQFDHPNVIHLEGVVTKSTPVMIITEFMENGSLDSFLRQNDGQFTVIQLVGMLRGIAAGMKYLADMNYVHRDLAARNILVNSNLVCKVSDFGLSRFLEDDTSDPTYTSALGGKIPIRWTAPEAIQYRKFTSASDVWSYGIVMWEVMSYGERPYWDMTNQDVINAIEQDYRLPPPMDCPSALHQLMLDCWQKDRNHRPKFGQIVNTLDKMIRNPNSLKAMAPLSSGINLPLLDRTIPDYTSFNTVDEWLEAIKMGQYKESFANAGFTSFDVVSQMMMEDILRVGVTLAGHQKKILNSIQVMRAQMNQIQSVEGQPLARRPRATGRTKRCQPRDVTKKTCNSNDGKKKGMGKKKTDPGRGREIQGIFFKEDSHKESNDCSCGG
Description: Inhibition of EPH-B2 assessed as residual activity at 10 uM. An outline of the steps:
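Standard radioactivity-based enzymatic kinase assays on a 131-kinase panel run by the Dundee profiling service; residual kinase activity recorded.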

The test system of data set [16] is Epidermal growth factor receptor (Homo sapiens), P00533 [T790M]. Description: Inhibition of EGFR T790M mutant assessed as residual activity at 10 uM relative to control. The format is protein assay. An outline of the steps: (§2)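 Competition kinase-binding assay (KINOMEscan) across a non-redundant panel of 329 kinases beyond the radiometric panel; residual binding expressed relative to control.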

The subject of data set [17] is Epidermal growth factor receptor (Homo sapiens), P00533 [L858R,T790M]. In words: Inhibition of EGFR L858R,T790M mutant assessed as residual activity at 10 uM relative to control. The class given is protein assay. The procedure, abridged: as §2
Data set [18] deals with High affinity nerve growth factor receptor (Homo sapiens) (UniProt P04629). In words: Inhibition of TrkA assessed as residual activity at 1 uM.
Chain of High affinity nerve growth factor receptor (Homo sapiens) (P04629 33-796 limits assumed): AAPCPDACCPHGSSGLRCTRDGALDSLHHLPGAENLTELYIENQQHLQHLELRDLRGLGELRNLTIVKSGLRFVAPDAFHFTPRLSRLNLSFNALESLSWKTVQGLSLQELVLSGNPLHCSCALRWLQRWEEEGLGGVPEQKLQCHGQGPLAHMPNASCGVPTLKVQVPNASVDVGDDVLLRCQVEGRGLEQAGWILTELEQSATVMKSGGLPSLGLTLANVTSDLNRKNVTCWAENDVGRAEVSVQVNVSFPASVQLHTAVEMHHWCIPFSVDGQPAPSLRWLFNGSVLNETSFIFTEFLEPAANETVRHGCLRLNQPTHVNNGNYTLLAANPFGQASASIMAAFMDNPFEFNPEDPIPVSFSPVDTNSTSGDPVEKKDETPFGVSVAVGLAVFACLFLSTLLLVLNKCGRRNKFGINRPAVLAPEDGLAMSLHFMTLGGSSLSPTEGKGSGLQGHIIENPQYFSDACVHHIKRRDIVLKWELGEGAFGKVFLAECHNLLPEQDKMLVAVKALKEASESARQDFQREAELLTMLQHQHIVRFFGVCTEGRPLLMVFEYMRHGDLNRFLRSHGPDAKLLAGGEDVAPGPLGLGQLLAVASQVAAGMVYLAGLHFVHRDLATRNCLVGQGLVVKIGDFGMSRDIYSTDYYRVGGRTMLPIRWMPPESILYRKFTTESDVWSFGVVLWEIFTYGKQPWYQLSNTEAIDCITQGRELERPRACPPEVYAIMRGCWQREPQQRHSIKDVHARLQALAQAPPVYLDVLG
Data set [19] deals with Cyclin-dependent kinase 17 (Homo sapiens) (UniProt Q00537). Description: Inhibition of PCTK2 assessed as residual activity at 10 uM relative to control.
The target in data set [20] is Serine/threonine-protein kinase Nek6 (Homo sapiens) (UniProt Q9HC98). In words: Inhibition of NEK6 assessed as residual activity at 10 uM relative to control.
Chain of Serine/threonine-protein kinase Nek6 (Homo sapiens) (Q9HC98 whole entry): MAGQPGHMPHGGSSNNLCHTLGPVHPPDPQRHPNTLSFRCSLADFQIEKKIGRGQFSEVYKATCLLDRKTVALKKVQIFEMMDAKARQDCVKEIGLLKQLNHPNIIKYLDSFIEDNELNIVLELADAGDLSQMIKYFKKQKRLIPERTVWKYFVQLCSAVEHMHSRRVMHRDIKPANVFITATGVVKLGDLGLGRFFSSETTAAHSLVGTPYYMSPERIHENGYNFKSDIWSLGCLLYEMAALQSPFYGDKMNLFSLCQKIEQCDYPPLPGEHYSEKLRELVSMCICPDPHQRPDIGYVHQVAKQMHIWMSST
For data set [21], the target named is Myotonin-protein kinase (Homo sapiens) (UniProt Q09013). In words: Inhibition of DMPK assessed as residual activity at 10 uM relative to control. An outline of the steps: as §2
In data set [22] the target is Serine/threonine-protein kinase DCLK2 (Homo sapiens) (UniProt Q8N568). Description: Inhibition of DCAMKL2 assessed as residual activity at 10 uM relative to control. The procedure, abridged:
as §2

Chain of Serine/threonine-protein kinase pim-1 (Homo sapiens) (P11309 whole entry, looked up): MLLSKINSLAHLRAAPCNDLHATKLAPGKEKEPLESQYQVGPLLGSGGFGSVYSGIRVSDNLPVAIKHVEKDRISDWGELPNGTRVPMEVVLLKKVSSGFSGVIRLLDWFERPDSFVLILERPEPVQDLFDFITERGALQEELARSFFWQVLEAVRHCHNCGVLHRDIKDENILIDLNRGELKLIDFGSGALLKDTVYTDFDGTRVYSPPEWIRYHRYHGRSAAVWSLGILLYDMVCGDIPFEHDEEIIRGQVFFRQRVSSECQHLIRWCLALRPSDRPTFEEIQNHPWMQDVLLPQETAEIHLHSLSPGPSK
Chain of TRAF2 and NCK-interacting protein kinase (Homo sapiens) (Q9UKE5 whole entry, looked up): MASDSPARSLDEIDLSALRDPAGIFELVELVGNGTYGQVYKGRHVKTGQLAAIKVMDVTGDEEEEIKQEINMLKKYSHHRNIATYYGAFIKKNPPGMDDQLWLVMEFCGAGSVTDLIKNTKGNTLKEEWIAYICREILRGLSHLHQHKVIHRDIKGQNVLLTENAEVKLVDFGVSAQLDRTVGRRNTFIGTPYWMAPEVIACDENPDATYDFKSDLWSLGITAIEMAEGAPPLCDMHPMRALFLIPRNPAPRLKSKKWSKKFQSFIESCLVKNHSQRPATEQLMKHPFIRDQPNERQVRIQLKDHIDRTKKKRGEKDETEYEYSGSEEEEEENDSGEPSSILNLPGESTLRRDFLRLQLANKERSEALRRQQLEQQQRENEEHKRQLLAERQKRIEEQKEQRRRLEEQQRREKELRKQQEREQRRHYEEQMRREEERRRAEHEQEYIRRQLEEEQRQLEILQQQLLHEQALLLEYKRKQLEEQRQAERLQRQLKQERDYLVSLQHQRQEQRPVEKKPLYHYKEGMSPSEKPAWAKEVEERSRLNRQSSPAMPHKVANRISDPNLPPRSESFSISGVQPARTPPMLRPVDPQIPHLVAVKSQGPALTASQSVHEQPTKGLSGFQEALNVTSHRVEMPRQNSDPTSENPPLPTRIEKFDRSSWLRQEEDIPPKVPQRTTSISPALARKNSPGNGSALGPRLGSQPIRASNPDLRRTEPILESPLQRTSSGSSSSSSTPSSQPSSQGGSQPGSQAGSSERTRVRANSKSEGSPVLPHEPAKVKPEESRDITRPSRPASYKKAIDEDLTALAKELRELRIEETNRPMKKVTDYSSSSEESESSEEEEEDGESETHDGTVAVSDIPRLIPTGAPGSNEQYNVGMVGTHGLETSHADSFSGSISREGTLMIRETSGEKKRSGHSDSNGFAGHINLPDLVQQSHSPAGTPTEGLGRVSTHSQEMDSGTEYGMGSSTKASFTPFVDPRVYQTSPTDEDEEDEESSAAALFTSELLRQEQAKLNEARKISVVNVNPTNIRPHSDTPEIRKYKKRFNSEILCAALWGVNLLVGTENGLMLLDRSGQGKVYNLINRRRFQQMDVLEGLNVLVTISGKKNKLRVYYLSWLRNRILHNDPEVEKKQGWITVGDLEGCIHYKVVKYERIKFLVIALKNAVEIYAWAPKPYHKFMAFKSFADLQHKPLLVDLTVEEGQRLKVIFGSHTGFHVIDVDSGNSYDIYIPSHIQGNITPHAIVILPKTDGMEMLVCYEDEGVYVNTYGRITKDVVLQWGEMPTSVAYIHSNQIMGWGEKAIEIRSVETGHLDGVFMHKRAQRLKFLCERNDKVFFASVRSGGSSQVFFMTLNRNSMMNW
Chain of Serine/threonine-protein kinase DCLK2 (Homo sapiens) (Q8N568 whole entry): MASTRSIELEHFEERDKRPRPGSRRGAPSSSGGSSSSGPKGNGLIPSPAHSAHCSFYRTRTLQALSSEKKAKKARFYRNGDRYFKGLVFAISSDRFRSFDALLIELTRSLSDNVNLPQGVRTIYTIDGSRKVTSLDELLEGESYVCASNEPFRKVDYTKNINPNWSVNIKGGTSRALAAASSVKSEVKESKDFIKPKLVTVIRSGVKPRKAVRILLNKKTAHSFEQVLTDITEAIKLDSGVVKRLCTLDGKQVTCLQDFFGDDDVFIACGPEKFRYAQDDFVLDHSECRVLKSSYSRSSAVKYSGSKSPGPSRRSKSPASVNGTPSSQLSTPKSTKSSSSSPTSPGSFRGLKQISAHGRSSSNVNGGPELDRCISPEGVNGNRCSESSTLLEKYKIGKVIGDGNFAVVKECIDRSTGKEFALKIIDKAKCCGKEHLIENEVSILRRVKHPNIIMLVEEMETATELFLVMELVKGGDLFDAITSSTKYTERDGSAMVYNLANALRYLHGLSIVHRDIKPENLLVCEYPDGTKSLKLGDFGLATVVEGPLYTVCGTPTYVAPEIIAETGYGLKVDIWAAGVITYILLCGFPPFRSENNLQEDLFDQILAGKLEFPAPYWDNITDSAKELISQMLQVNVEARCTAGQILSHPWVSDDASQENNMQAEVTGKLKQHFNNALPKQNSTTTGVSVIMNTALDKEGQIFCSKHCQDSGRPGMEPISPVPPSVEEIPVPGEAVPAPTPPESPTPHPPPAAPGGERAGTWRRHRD
Chain of Calcium/calmodulin-dependent protein kinase kinase 2 (Homo sapiens) (Q96RR4 2-588 limits assumed): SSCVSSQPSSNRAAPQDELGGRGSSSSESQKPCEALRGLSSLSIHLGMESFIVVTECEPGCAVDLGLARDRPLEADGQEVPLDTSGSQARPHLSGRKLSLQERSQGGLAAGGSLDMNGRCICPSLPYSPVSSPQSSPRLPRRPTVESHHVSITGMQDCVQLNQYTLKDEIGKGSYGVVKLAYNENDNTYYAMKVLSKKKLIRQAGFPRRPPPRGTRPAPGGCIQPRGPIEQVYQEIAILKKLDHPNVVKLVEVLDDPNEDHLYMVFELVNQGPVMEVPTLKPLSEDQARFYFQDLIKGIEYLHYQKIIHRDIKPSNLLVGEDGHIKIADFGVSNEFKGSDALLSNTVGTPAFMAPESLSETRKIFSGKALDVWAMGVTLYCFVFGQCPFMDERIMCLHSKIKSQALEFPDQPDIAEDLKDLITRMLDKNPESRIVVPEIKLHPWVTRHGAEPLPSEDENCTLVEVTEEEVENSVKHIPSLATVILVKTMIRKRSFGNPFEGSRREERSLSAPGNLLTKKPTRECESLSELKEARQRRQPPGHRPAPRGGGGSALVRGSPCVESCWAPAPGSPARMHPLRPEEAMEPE

In the case of `O=C(Nc1cccnc1)c1cc(-c2ccnc(F)c2)ccc1OCc1ccccc1`, the Activity in data set [1] amounted to 74%; in [2], 102%; in [3] it was 64%; in data set [4] it was 76%; in data set [5], 60%; in [6], 58%. Moreover, the Activity was 67% in data set [7]; 71% in [8]; 125% in [9]; 109% in data set [10]; 102% in data set [11]; 16% in [12]. The Activity in data set [13] was found to be 76%; in data set [14], 61%; in [15], 115%; in data set [16], 40%; in [17], 46%; in data set [18] it was 80%. Further, the Activity in [19] came to 75%; in data set [20] it was 50%; in [21], 58%; in data set [22], 48%. The inhibition entry with Mus musculus was “inactive”. For the same molecule, in the data set with Plasma, the AUClast is 635.3 ng·h/mL.
